{"source": "paper PMC4049353", "about": "(Steroids, 2014)", "key": {"[1]": {"target": "glucocorticoid receptor (GR)", "conditions": "cited from earlier work; for pKd: read-out: Kd,lit, consensus average of published GR binding values; for rRBAlit: relative receptor binding affinity, DEX = 100"}, "[2]": {"system": "TNFα-induced NF-κB activation", "assay": "suppression of TNFα-induced NF-κB activation in HEK-Blue CD40L sensor cells", "assay_type": "cell-based, human", "conditions": "for pIC50: Homo sapiens, HEK-Blue, 20 h, read-out: TNFα, IC50; for rRBATNFα: relative potency from TNFα IC50, DEX = 100", "method_in_brief": "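Cells used: HEK293 stably expressing human CD40 and an NF-κB/AP-1-inducible SEAP, seeded at about 5 × 10⁴ cells/well in 1% FBS DMEM. TNFα (3 ng/mL) added with test compound at 0, 0.01, 0.1, 1.0, 10, 100 or 1000 nM; incubated 20 h at 37°C, 5% CO₂. SEAP quantified with QUANTI-Blue at 620–655 nm. Five independent experiments, triplicates or quadruplicates. Percent suppression fitted to a Hill equation (bottom zero; shared Emax and nH).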"}, "[3]": {"system": "CD40L-induced NF-κB activation", "assay": "suppression of CD40L-induced NF-κB activation in HEK-Blue CD40L sensor cells", "assay_type": "cell-based, human", "conditions": "for pIC50: Homo sapiens, HEK-Blue, 30 h, read-out: CD40L, IC50; for CD40L/TNFα pot.: potency ratio of CD40L assay vs TNFα assay; for rRBACD40L: relative potency from CD40L IC50, DEX = 100", "method_in_brief": "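Reporter HEK293 cells (human CD40; NF-κB/AP-1-driven SEAP) at about 5 × 10⁴ cells/well in 1% FBS DMEM. Stimulated with CD40L (CD154, 25 ng/mL) plus test compound at 0–1000 nM (10-fold steps) for 30 h at 37°C, 5% CO₂. SEAP read by QUANTI-Blue at 620–655 nm. Five independent experiments in triplicate or quadruplicate. Percent suppression vs stimulation alone fitted to a Hill model (bottom fixed at zero; Emax and nH shared).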"}, "CD40 (Homo sapiens)": {"target": "CD40 (Homo sapiens) (UniProt P25942)", "sequence (P25942 21-277)": "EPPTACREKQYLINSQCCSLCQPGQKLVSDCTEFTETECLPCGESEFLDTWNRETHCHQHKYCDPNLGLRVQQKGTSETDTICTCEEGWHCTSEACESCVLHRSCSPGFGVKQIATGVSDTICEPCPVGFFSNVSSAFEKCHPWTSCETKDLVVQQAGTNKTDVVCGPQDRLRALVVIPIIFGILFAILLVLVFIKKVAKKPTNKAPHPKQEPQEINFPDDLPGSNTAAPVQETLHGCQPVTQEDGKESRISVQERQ", "conditions": "cited from earlier work"}, "[4]": {"system": "NF-κB activation in HEK-Blue CD40L sensor cells", "assay": "ligand-induced NF-κB activation of HEK-Blue CD40L sensor cells", "assay_type": "cell-based, human", "conditions": "one-site specific binding model", "method_in_brief": "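HEK293 cells stably carrying human CD40 and a SEAP reporter under the IFN-β minimal promoter with five NF-κB and five AP-1 sites. Grown in DMEM (4.5 g/L glucose, 10% FBS, 2 mM L-glutamine), then resuspended in 1% FBS medium. Stimulated with FLAG-tagged TNFα or CD40L (CD154) over a concentration series. SEAP measured with QUANTI-Blue at 620–655 nm; data fitted with a one-site specific binding model.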"}, "TNF-R1": {"target": "TNF-R1", "conditions": "read-out: Kd TNFα – TNF-R1; cell-free binding; cited from earlier work"}, "CD40": {"target": "CD40", "conditions": "read-out: Kd CD40L – CD40; cell-free binding; cited from earlier work"}}, "note": "pIC50, pKd: −log10 of the molar value. Several values for one entry are separate records, joined by “and”; a condition that tells them apart may be missing. Equal entries are not always repeated.", "data": [{"compound": "CCC(=O)O[C@]1(C(=O)CCl)[C@@H](C)C[C@H]2[C@@H]3CCC4=CC(=O)C=C[C@]4(C)[C@@]3(F)[C@@H](O)C[C@@]21C", "note": "[CP, clobetasol propionate]", "values": [{"measurement": "pKd", "setting": "[1]", "result": 10.00}, {"measurement": "rRBAlit", "setting": "[1]", "result": 6300.0}, {"measurement": "pIC50", "setting": "[2]", "result": 10.70}, {"measurement": "rRBATNFα", "setting": "[2]", "result": 13074.5}, {"measurement": "pIC50", "setting": "[3]", "result": 11.00}, {"measurement": "CD40L/TNFα pot.", "setting": "[3]", "result": 1.62}, {"measurement": "rRBACD40L", "setting": "[3]", "result": 13653.4}]}, {"compound": "C[C@]12C=CC(=O)C=C1CC[C@@H]1[C@@H]2[C@@H](O)C[C@@]2(C)[C@H]1CC[C@]2(O)C(=O)CO", "note": "[PRED, prednisolone]", "values": [{"measurement": "GR rRBA", "setting": "[1]", "result": "≈ 20 % of dexamethasone"}, {"measurement": "rRBAlit", "setting": "[1]", "result": 19.0}, {"measurement": "pIC50", "setting": "[2]", "result": 7.85}, {"measurement": "rRBATNFα", "setting": "[2]", "result": 20.6}, {"measurement": "pIC50", "setting": "[3]", "result": 9.52}, {"measurement": "CD40L/TNFα pot.", "setting": "[3]", "result": 47.49}, {"measurement": "rRBACD40L", "setting": "[3]", "result": 632.9}]}, {"compound": "CCC(=O)OCC(=O)[C@@]1(OC(=O)CC)[C@@H](C)C[C@H]2[C@@H]3CCC4=CC(=O)C=C[C@]4(C)[C@@]3(Cl)[C@@H](O)C[C@@]21C", "note": "[BDP, beclomethasone dipropionate]", "values": [{"measurement": "pIC50", "setting": "[2]", "result": 10.00}, {"measurement": "rRBATNFα", "setting": "[2]", "result": 2952.7}, {"measurement": "pIC50", "setting": "[3]", "result": 9.66}, {"measurement": "CD40L/TNFα pot.", "setting": "[3]", "result": 0.46}, {"measurement": "rRBACD40L", "setting": "[3]", "result": 872.2}]}, {"compound": "CD40L (from UniProt P29965)", "values": [{"measurement": "pKd", "setting": "CD40 (Homo sapiens)", "result": 9.00}]}, {"compound": "CC1(C)O[C@@H]2C[C@H]3[C@@H]4CCC5=CC(=O)C=C[C@]5(C)[C@@]4(F)[C@@H](O)C[C@]3(C)[C@]2(C(=O)CO)O1", "note": "[TA, triamcinolone acetonide]", "values": [{"measurement": "pKd", "setting": "[1]", "result": 8.61}, {"measurement": "rRBAlit", "setting": "[1]", "result": 270.0}, {"measurement": "pIC50", "setting": "[2]", "result": 9.12}, {"measurement": "rRBATNFα", "setting": "[2]", "result": 387.4}, {"measurement": "pIC50", "setting": "[3]", "result": 9.37}, {"measurement": "CD40L/TNFα pot.", "setting": "[3]", "result": 1.77}, {"measurement": "rRBACD40L", "setting": "[3]", "result": 442.1}]}, {"compound": "C[C@@H]1C[C@H]2[C@@H]3CCC4=CC(=O)C=C[C@]4(C)[C@@]3(F)[C@@H](O)C[C@]2(C)[C@@]1(O)C(=O)CO", "note": "[DEX, dexamethasone]", "values": [{"measurement": "rRBAlit", "setting": "[1]", "result": 100.0}, {"measurement": "pIC50", "setting": "[2]", "result": 8.53}, {"measurement": "rRBATNFα", "setting": "[2]", "result": 100.0}, {"measurement": "pIC50", "setting": "[3]", "result": 8.72}, {"measurement": "CD40L/TNFα pot.", "setting": "[3]", "result": 1.55}, {"measurement": "rRBACD40L", "setting": "[3]", "result": 100.0}]}, {"compound": "C[C@]12CCC(=O)C=C1CC[C@@H]1[C@@H]2[C@@H](O)C[C@@]2(C)[C@H]1CC[C@]2(O)C(=O)CO", "note": "[HC, hydrocortisone]", "values": [{"measurement": "rRBAlit", "setting": "[1]", "result": 10}, {"measurement": "pIC50", "setting": "[2]", "result": 7.81}, {"measurement": "rRBATNFα", "setting": "[2]", "result": 18.9}, {"measurement": "pIC50", "setting": "[3]", "result": 9.27}, {"measurement": "CD40L/TNFα pot.", "setting": "[3]", "result": 28.75}, {"measurement": "rRBACD40L", "setting": "[3]", "result": 350.3}]}, {"compound": "TNFα", "values": [{"measurement": "median effective concentration (EC50) for NF-κB activation", "setting": "[4]", "result": "0.0027 µg/mL and ~0.003 µg/mL"}, {"measurement": "pKd", "setting": "TNF-R1", "result": "~9.30"}]}, {"compound": "CD40L: FLAG-tagged ligand used for stimulation in the cell assays (Axxora)", "values": [{"measurement": "median effective concentration (EC50) for NF-κB activation", "setting": "[4]", "result": "0.041 µg/mL and ~0.04 µg/mL"}, {"measurement": "pKd", "setting": "CD40", "result": "~9.00"}]}, {"compound": "CCOC(=O)O[C@]1(C(=O)OCCl)CC[C@H]2[C@@H]3CCC4=CC(=O)C=C[C@]4(C)[C@H]3[C@@H](O)C[C@@]21C", "note": "[LE, loteprednol etabonate]", "values": [{"measurement": "pKd", "setting": "[1]", "result": 8.36}, {"measurement": "rRBAlit", "setting": "[1]", "result": 150.0}, {"measurement": "pIC50", "setting": "[2]", "result": 9.10}, {"measurement": "rRBATNFα", "setting": "[2]", "result": 372.6}, {"measurement": "pIC50", "setting": "[3]", "result": 10.22}, {"measurement": "CD40L/TNFα pot.", "setting": "[3]", "result": 13.96}, {"measurement": "rRBACD40L", "setting": "[3]", "result": 3357.0}]}]}
